Key:
Mus musculus [1] = test: Activity of compound dose of 0.5 mg/kg/day against Murine B-16 Melanocarcinoma in mice; type: functional
Mus musculus [2] = test: Effect of compound on total white blood cell count in BDG1 male mice, after intraperitoneal administration at a dose of 5.63 mg/kg on day 5; type: functional
Mus musculus [3] = test: Minimum effective dose that show activity against P-388 murine leukemia cells in CDF1 female mice, after intraperitoneal administration (optimal dose is 3.2 mg/kg); type: functional; settings: P388, ip, read-out: MED
Procedure, shortened: (§1)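 10⁶ P-388 ascites cells implanted ip in CDF₁ female mice. Six mice per dose, 10 saline-injected controls, and a concurrent mitomycin C reference group. %T/C = median survival time of treated/control × 100. MED is the lowest dose giving %T/C > 125. Therapeutic ratio = optimal dose/MED.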

Mus musculus [4] = test: Effect of compound on total white blood cell count in BDG1 male mice, after intraperitoneal administration at a dose of 4.22 mg/kg on day 3; type: functional
Mus musculus [5] = test: Effect of compound on total white blood cell count in BDG1 male mice, after intraperitoneal administration at a dose of 3.16 mg/kg on day 5; type: functional
Mus musculus [6] = test: Effect of compound on total white blood cell count in BDG1 male mice, after intraperitoneal administration at a dose of 4.22 mg/kg on day 7; type: functional
Mus musculus [7] = test: Effect of compound on total white blood cell count in BDG1 male mice, after intraperitoneal administration at a dose of 5.63 mg/kg on day 7; type: functional
Mus musculus [8] = test: Effect of compound on total white blood cell count in BDG1 male mice, after intraperitoneal administration at a dose of 7.5 mg/kg on day 7; type: functional
Mus musculus [9] = test: Number of tumored survivors, 45 days after administration of compound at a dose of 1 mg/kg/day in mice; type: functional
Mus musculus [10] = test: Activity of compound dose of 8 mg/kg/day against Murine B-16 Melanocarcinoma in mice; type: functional
Mus musculus [11] = test: Number of tumored survivors, 45 days after administration of compound at a dose of 8 mg/kg/day in mice; type: functional
Mus musculus [12] = test: Activity of compound dose of 1 mg/kg/day against Murine B-16 Melanocarcinoma in mice; type: functional
Mus musculus [13] = test: Activity of compound dose of 2 mg/kg/day against Murine B-16 Melanocarcinoma in mice; type: functional
Mus musculus [14] = test: Effect of compound on total white blood cell count in BDG1 male mice, after intraperitoneal administration at a dose of 3.16 mg/kg on day 7; type: functional
Mus musculus [15] = test: Number of cured survivors, 45 days after administration of compound at a dose of 1 mg/kg/day in mice; type: functional
Mus musculus [16] = species on record: Mus musculus; test: Degree of leukopenia produced by compound is assessed form Percent change in white cells on day 3; type: functional
Procedure, shortened: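 BDG₁ male mice received a single ip dose on day 0. The dose series topped out at the LD₅₀ level, or at twice the optimal dose for some agents. Total white blood cell count was taken on days 3, 5 and 7 and expressed as % change from untreated controls. Significance was set at p ≤ 0.05 or p ≤ 0.01.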

Mus musculus [17] = test: Effect of compound on total white blood cell count in BDG1 male mice, after intraperitoneal administration at a dose of 5.63 mg/kg on day 3; type: functional
Mus musculus [18] = species on record: Mus musculus; test: Half-wave potential produced by the compound at their optimal dose; type: functional; design: unit not given here
Mus musculus [19] = test: Effect of compound on total white blood cell count in BDG1 male mice, after intraperitoneal administration at a dose of 7.5 mg/kg on day 5; type: functional
Mus musculus [20] = test: Activity of compound dose of 4 mg/kg/day against Murine B-16 Melanocarcinoma in mice; type: functional
Mus musculus [21] = test: Antitumor activity against P-388 murine leukemia cells in CDF1 female mice after intraperitoneal administration at the specified optimal dose of 3.2 mg/kg; type: functional
Mus musculus [22] = test: Effect of compound on total white blood cell count in BDG1 male mice, after intraperitoneal administration at a dose of 7.5 mg/kg on day 3; type: functional
Mus musculus [23] = test: Effect of compound on total white blood cell count in BDG1 male mice, after intraperitoneal administration at a dose of 4.22 mg/kg on day 5; type: functional
Mus musculus [24] = test: Effect of compound on total white blood cell count in BDG1 male mice, after intraperitoneal administration at a dose of 3.16 mg/kg on day 3; type: functional
Mus musculus [25] = test: Effect of compound on total white blood cell count in BDG1 male mice, after intraperitoneal administration at a dose of 44.25 mg/kg on day 5; type: functional
Procedure, shortened: (§2)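 Single ip dose given on day 0 to BDG₁ male mice. Total white blood cell count measured on days 3, 5 and 7, expressed as % change from control. Highest dose was at the LD₅₀, or at twice the optimal dose where so footnoted. Significance reported at p ≤ 0.05 and p ≤ 0.01. D marks death of one or more mice.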

Mus musculus [26] = test: Effect of compound on total white blood cell count in BDG1 male mice, after intraperitoneal administration at a dose of 33.18 mg/kg on day 7; type: functional
Procedure, shortened: (§3)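 Single ip dose given on day 0 to BDG1 male mice over a descending dose series. Total white blood cell count is expressed as % change from untreated control on days 3, 5 and 7. Significance is flagged at p ≤ 0.05 and p ≤ 0.01.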

Mus musculus [27] = test: Effect of compound on total white blood cell count in BDG1 male mice, after intraperitoneal administration at a dose of 59.0 mg/kg on day 5; type: functional; procedure, shortened: as §2
Mus musculus [28] = test: Effect of compound on total white blood cell count in BDG1 male mice, after intraperitoneal administration at a dose of 44.25 mg/kg on day 7; type: functional; procedure, shortened: as §2
Mus musculus [29] = test: Effect of compound on total white blood cell count in BDG1 male mice, after intraperitoneal administration at a dose of 44.25 mg/kg on day 3; type: functional; procedure, shortened: as §2
Mus musculus [30] = test: Effect of compound on total white blood cell count in BDG1 male mice, after intraperitoneal administration at a dose of 33.18 mg/kg on day 3; type: functional; procedure, shortened: as §3
Mus musculus [31] = test: Effect of compound on total white blood cell count in BDG1 male mice, after intraperitoneal administration at a dose of 33.18 mg/kg on day 5; type: functional; procedure, shortened: as §3
[32] = Therapeutic ratio is expressed as ratio of optimal dose and minimum effective dose; type: ADME; settings: mouse; read-out: TR; procedure, shortened: as §1
Mus musculus [33] = test: Antitumor activity against P-388 murine leukemia cells in CDF1 female mice after intraperitoneal administration at the specified optimal dose of 25.6 mg/kg; type: functional
Mus musculus [34] = test: Effect of compound on total white blood cell count in BDG1 male mice, after intraperitoneal administration at a dose of 59.0 mg/kg on day 3; type: functional; procedure, shortened: as §2
Mus musculus [35] = test: Effect of compound on total white blood cell count in BDG1 male mice, after intraperitoneal administration at a dose of 59.0 mg/kg on day 7; type: functional; procedure, shortened: as §2
Mus musculus [36] = test: Minimum effective dose that show activity against P-388 murine leukemia cells in CDF1 female mice, after intraperitoneal administration (optimal dose is 25.6 mg/kg); type: functional; settings: P388, ip, read-out: MED; procedure, shortened: as §1

With `CO[C@@]12[C@H](COC(N)=O)C3=C(C(=O)C(C)=C(N)C3=O)N1C[C@@H]1N[C@@H]12` [MITOMYCIN] as the compound, how does the T/C (Mus musculus [1]) read?
The T/C was 122%.

What about the Change (Mus musculus [2]) of the same compound?
Its Change is -58%.

What about the minimal effective dose (Mus musculus [3]) of the same compound?
The minimal effective dose was 0.2 mg/kg.

What about the Change (Mus musculus [4]) of the same compound?
Its Change is -55%.

And the Change (Mus musculus [5])?
The Change was -42%.

What about the Change (Mus musculus [6]) of the same compound?
Its Change is -1%.

And the Change (Mus musculus [7])?
Its Change is -26%.

And the Change (Mus musculus [8])?
Its Change is -53%.

What about the Survivors (Mus musculus [9]) of the same compound?
Its Survivors is 1.

And the T/C (Mus musculus [10])?
The T/C was 164%.

What about the Survivors (Mus musculus [11]) of the same compound?
Its Survivors is 1.

What about the T/C (Mus musculus [12]) of the same compound?
The T/C was 136%.

And the T/C (Mus musculus [13])?
Its T/C is 159%.

What about the Change (Mus musculus [14]) of the same compound?
The Change was -38%.

And the Survivors (Mus musculus [15])?
Its Survivors is 1.

And the Change (Mus musculus [16])?
The Change was -42%.

And the Change (Mus musculus [17])?
The Change was -57%.

And the E1/2 (Mus musculus [18])?
Its E1/2 is -0.45.

What about the Change (Mus musculus [19]) of the same compound?
The Change was -67%.

And the T/C (Mus musculus [20])?
The T/C was 193%.

What about the T/C (Mus musculus [21]) of the same compound?
Its T/C is 178%.

And the Change (Mus musculus [22])?
Its Change is -58%.

And the Change (Mus musculus [23])?
Its Change is -53%.

What about the Change (Mus musculus [24]) of the same compound?
Its Change is -48%.

With `C#CCNC1=C(C)C(=O)C2=C(C1=O)[C@H](COC(N)=O)C1(OC)[C@H]3[C@@H](CN21)N3C` (stereo partly specified) as the compound, how does the Change (Mus musculus [25]) read?
Its Change is -69%.

What about the Change (Mus musculus [26]) of the same compound?
The Change was -49%.

What about the Change (Mus musculus [27]) of the same compound?
Its Change is -84%.

And the Change (Mus musculus [28])?
Its Change is -67%.

And the Change (Mus musculus [29])?
The Change was -74%.

And the Change (Mus musculus [30])?
The Change was -64%.

What about the Change (Mus musculus [31]) of the same compound?
Its Change is -66%.

What about the selectivity ratio [32] of the same compound?
The selectivity ratio was 16.

And the T/C (Mus musculus [33])?
Its T/C is 300%.

What about the Change (Mus musculus [34]) of the same compound?
The Change was -80%.

What about the Change (Mus musculus [35]) of the same compound?
Its Change is -77%.

What about the minimal effective dose (Mus musculus [36]) of the same compound?
Its minimal effective dose is 1.6 mg/kg.
